Reference: ChEMBL document CHEMBL4665652, “Discovery of novel quinoline sulphonamide derivatives as potent, selective and orally active RORγ inverse agonists” (Bioorg Med Chem Lett, 2019)
pEC50: −log10 of the molar value.

Columns and labels:
[1] = target: T1, Nuclear receptor ROR-gamma (Homo sapiens, UniProt P51449); test: Inverse agonist activity at RORgamma in human CD4+ T cells assessed as inhibition of IL17A secretion after 72 hrs by ELISA; assay type: cell-based, CD4+ve Th
T1 sequence (P51449 whole entry): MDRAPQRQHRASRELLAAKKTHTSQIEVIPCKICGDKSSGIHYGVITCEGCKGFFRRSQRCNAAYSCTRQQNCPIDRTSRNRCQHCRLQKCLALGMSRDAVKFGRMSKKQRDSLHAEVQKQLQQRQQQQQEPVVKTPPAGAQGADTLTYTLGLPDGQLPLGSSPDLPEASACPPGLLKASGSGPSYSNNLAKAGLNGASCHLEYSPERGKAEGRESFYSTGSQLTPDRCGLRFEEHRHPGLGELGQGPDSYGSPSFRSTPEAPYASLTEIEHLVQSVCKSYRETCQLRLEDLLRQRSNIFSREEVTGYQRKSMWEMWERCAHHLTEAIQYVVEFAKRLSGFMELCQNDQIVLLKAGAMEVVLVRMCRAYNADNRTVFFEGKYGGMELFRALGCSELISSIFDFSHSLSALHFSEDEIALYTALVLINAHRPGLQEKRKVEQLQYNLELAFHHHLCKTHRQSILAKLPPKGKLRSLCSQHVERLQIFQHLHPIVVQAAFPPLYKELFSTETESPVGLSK

[2] = target: T1, Nuclear receptor ROR-gamma; test: Inverse agonist activity at pSG5GAL4-DBD/LBD fused human RORgamma receptor expressed in COS7 cells co-expressing 5 copies of GAL4 response element after 18 hrs by luciferase reporter gene based assay; assay type: cell-based
[3] = Stability in human microsomes assessed as unbound intrinsic clearance; assay type: ADME, Microsome
Method in brief: (§1)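 Unbound intrinsic clearance measured in human and mouse liver microsomes, expressed in L/h/kg. Values are geometric means of at least two separate runs.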

[4] = Stability in mouse microsomes assessed as unbound intrinsic clearance; assay type: ADME, Microsome; method in brief: as §1
Mus musculus = test: Immunosuppressive activity in po dosed PLP (139 to 151 residues)-induced experimental autoimmune encephalomyelitis mouse model assessed as incidence of disease administered twice starting from immunization relative to control; assay type: functional
Method in brief: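 EAE induced in mice by immunization with proteolipid protein peptide PLP139-151; ascending paralysis develops 10–12 days post-immunization. Compound dosed orally b.i.d. starting from immunization. Disease onset/incidence scored relative to control.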

SMILES | pEC50 [1] | pEC50 [2] | CL free [3] [L/h/kg] | CL free [4] [L/h/kg] | Activity (Mus musculus) [%]
CNC(=O)[C@@H]1CCCN1S(=O)(=O)c1ccc(Cl)c(COc2cccc3c(C(F)(F)F)cc(C(C)C)nc23)c1Cl | 6.11 | 6.77 | 30 | 98 | 
Cc1cc(C(F)(F)F)c2cccc(OCc3c(Cl)ccc(S(=O)(=O)N4CCCC4)c3Cl)c2n1 |  |  | 14 | 58 | 
Cc1cc(C(F)(F)F)c2cccc(OCc3c(Cl)ccc(S(=O)(=O)N4CCCCC4)c3Cl)c2n1 |  |  | 14 | 60 | 
CNC(=O)[C@@H]1CCCN1S(=O)(=O)c1ccc(Cl)c(COc2cccc3c(-n4ccnc4)cc(C(F)(F)F)nc23)c1Cl | 5.48 | 6.77 | 1 | 8 | 
CNC(=O)[C@@H]1CCCN1S(=O)(=O)c1cccc(COc2cccc3c(C(F)(F)F)cc(C)nc23)c1 |  | < 5.00 | 3 | 46 | 
CCCCCCCCc1ccc(CCC(N)(CO)CO)cc1 [FINGOLIMOD] |  |  |  |  | 0
Cc1cc(C(F)(F)F)c2cccc(OCc3c(Cl)ccc(S(=O)(=O)N4C[C@@H](C)O[C@@H](C)C4)c3Cl)c2n1 |  | 6.66 | 19 | 56 | 
COC[C@@H]1CCCN1S(=O)(=O)c1ccc(Cl)c(COc2cccc3c(C(F)(F)F)cc(C)nc23)c1Cl | 6.80 | 6.80 | 27 | 97 | 
Cc1cc(C(F)(F)F)c2cccc(OCc3c(Cl)ccc(S(=O)(=O)N4CCC[C@H]4CO)c3Cl)c2n1 | 6.08 | 6.02 | 15 | 98 | 
Cc1cc(C(F)(F)F)c2cccc(OCc3c(Cl)ccc(S(=O)(=O)N4CCC(C#N)CC4)c3Cl)c2n1 |  | 6.12 | 26 | 103 | 
CNC(=O)[C@@H]1CCCN1S(=O)(=O)c1ccc(Cl)c(COc2cccc3c(-n4ccnc4)cc(C(C)C)nc23)c1Cl |  | 6.28 | 2 | 8 | 
Cc1cc(C(F)(F)F)c2cccc(OCc3c(Cl)ccc(S(=O)(=O)N4CCC[C@H]4C(N)=O)c3Cl)c2n1 | 6.33 | 6.36 | 10 | 756 | 
Cc1cc(C(F)(F)F)c2cccc(OCc3c(Cl)ccc(S(=O)(=O)N4CCC(CCO)CC4)c3Cl)c2n1 |  | 6.41 | 22 | 65 | 
Cc1cc(C(F)(F)F)c2cccc(OCc3c(Cl)ccc(S(=O)(=O)N4CC[C@@H](N(C)C)C4)c3Cl)c2n1 |  | 6.04 | 10 | 52 | 
CCN(c1ccc(C(O)(C(F)(F)F)C(F)(F)F)cc1)S(=O)(=O)c1ccccc1 | 6.03 | 5.97 |  |  | 

Second part, led by results:

pEC50 [1] | pEC50 [2] | CL free [3] [L/h/kg] | CL free [4] [L/h/kg] | SMILES | Activity (Mus musculus) [%]
6.05 | 6.49 |  |  | CNC(=O)[C@@H]1CCCN1S(=O)(=O)c1ccc(Cl)c(COc2cccc3c(-c4ccccc4)cc(C)nc23)c1Cl | 
 |  | 15 | 83 | CNC(=O)[C@@H]1CCCN1S(=O)(=O)c1ccc(Cl)c(COc2cccc3c(C(F)(F)F)cc(C)nc23)c1Cl | 
 | 5.86 | 0.5 | 0.8 | Cc1cc(C(F)(F)F)c2cccc(OCc3c(Cl)ccc(S(=O)(=O)N4CCC[C@H]4C(=O)O)c3Cl)c2n1 | 
 |  | 13 | 33 | CNC(=O)[C@@H]1CCCN1S(=O)(=O)c1ccc(Cl)c(COc2cccc3c(-c4ccncc4)cc(C)nc23)c1Cl | 
5.74 | 6.66 | 20 | 38 | CNC(=O)[C@@H]1CCCN1S(=O)(=O)c1ccc(Cl)c(COc2cccc3c(-c4ccncc4)cc(C(C)C)nc23)c1Cl | 
5.52 | 5.87 | 2 | 16 | CNC(=O)[C@@H]1CCCN1S(=O)(=O)c1ccc(Cl)c(COc2cccc3c(-n4ccnc4)cc(C)nc23)c1Cl | 
6.68 | 6.46 | 18 | 77 | CCc1cc(C(F)(F)F)c2cccc(OCc3c(Cl)ccc(S(=O)(=O)N4CCC[C@H]4C(=O)NC)c3Cl)c2n1 | 
 |  | 11 | 44 | CNC(=O)[C@@H]1CCCN1S(=O)(=O)c1ccc(Cl)c(COc2cccc3c(-c4ccccn4)cc(C)nc23)c1Cl | 
 |  | 40 | 73 | CNC(=O)[C@@H]1CCCN1S(=O)(=O)c1ccc(Cl)c(COc2cccc3c(OCc4ccccc4)cc(C(C)C)nc23)c1Cl | 
 | 6.06 | 28 | 109 | CNC(=O)[C@@H]1CCCN1S(=O)(=O)c1ccc(Cl)c(COc2cccc3c(OCc4ccccc4)cc(C)nc23)c1Cl | 
 | < 5.00 | 7 | 55 | CNC(=O)[C@@H]1CCCN1S(=O)(=O)c1ccc(Cl)c(COc2cccc3c(-c4nccn4C)cc(C)nc23)c1Cl | 
5.86 | 5.82 | 2 | 7 | CNC(=O)[C@@H]1CCCN1S(=O)(=O)c1ccc(Cl)c(COc2cccc3c(-c4cncn4C)cc(C)nc23)c1Cl | 
6.00 | 7.00 | 14 | 42 | CNC(=O)[C@@H]1CCCN1S(=O)(=O)c1ccc(Cl)c(COc2cccc3c(-c4cccnc4)cc(C)nc23)c1Cl | 
